High-throughput results deposited in PubChem by The Scripps Research Institute Molecular Screening Center.
In the library only some 3% were active in any assay of this set; here they are far more common.
HTR1A agonist: activates the human 5-HT1a serotonin receptor. 65,000 tested, 0.56% active. P08908. CHO 5-HT1a Ga15 NFAT-bla reporter, FRET ratio; 0% basal, 100% maximal reference agonist. activation, % at 10 µM. AID 567;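 active = activation above the screen-wide mean activation plus 3 SD, cut at about 19% in these data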
5-HT1A blocker: 5-HT1a (human) receptor antagonism; P08908; CHO 5-HT1a Ga15 NFAT-bla reporter, antagonist mode; inhibition, % at 10 µM; 62,000 tested, 0.68% active; AID 612;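 active = inhibition above the mean of all tested compounds plus 3 SD, cut at about 43% in these data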;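 note: receptor stimulated by 5-CT agonist at 100 nM near EC80; beta-lactamase reporter measured by ratiometric fluorescence of a cleavable substrate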
S1P1 ag-PAM: activates or potentiates agonism at human S1P1 receptor; S1P1 CRE-bla cells, forskolin, beta-lactamase FRET, potentiator mode; S1P1 agonist co-added at EC20, 2 nM; 100% = saturating reference agonist, 0% = basal; activation, % at 9.5 µM; 56,000 tested, 0.57% active; P21453; AID 449;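 active = activation above a cutoff set at the mean activation of all tested compounds plus 3 SD, cut at about 54% in these data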;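 note: forskolin at 4 µM as EC80 and the EC20 agonist is SEW2871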
5HT1E antag: blocks the human 5-HT1E serotonin receptor. P28566. CHO 5-HT1E Ga15 NFAT-bla reporter, FRET, antagonist. inhibition, % at 6 µM. 65,000 tested, 0.99% active;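 active = inhibition above a set limit, the mean inhibition across every tested compound plus 3 SD, cut at about 29% in these data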;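 note: signal is the 460 over 535 nm emission ratio of beta-lactamase substrate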
5HT1E ag: activates the human 5-HT1E serotonin receptor | P28566 | CHO 5-HT1E Ga15 NFAT-bla reporter, FRET; 0% DMSO wells, 100% control agonist wells | activation, % at 6 µM | 65,000 tested, 0.69% active;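 active = activation above a set limit, the screen-wide mean activation plus 3 SD, cut at about 8.5% in these data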
S1P3 ag: activates the human S1P3 receptor; S1P3 NFAT-BLA reporter cells, agonism, FRET ratio; relative to 1 µM S1P, basal subtracted; activation, % at 4.5 µM; 60,000 tested, 0.1% active;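 active = activation above the screen-wide mean plus 3 SD, cut at about 4.5% in these data, passing the limit was not always enough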
Target sequence (Q99500 whole entry, looked up): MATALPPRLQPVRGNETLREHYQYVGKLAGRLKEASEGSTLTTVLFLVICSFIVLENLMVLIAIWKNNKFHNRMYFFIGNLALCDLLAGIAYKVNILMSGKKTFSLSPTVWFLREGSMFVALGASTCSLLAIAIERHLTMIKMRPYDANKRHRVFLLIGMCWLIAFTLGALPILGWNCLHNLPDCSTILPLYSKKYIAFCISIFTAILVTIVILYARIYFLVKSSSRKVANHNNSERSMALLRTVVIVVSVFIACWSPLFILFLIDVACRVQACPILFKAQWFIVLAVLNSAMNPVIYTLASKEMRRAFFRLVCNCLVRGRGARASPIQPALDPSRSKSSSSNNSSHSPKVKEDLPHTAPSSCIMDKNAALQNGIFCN
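material = human S1P3 NFAT-BLA reporter CHO cells | schedule = 4 h compound at 37 °C, 2 h substrate at RT | measured by = fluorescent BLA substrate, ex 405 nm, em 460/535 nm ratio | controls = 1 µM S1P reference | replication = primary once, confirmation triplicate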
Numbers stand for hits; - = inactive; . = no result shown.

SMILES | HTR1A agonist | 5-HT1A blocker | S1P1 ag-PAM | 5HT1E antag | 5HT1E ag | S1P3 ag
COc1ccccc1N1CCN(CCOc2c(OC)cccc2OC)CC1 | - | . | - | - | 30 | -
Cc1ccc2c(c1)[nH]c1c(N3CCN(Cc4ccccc4)CC3)ncnc12 | - | - | 132.8 | - | - | -
Cc1nc2ncnn2c(N2CCCC(C(=O)Nc3ccc4c(c3)CCC4)C2)c1C (stereo not given) | - | - | . | - | - | .
COc1ccc(-c2cn3c(C)c(C(=O)N4CCCc5ccccc54)sc3n2)cc1 | - | - | 70.5 | - | - | -
CN1CCN(C(=O)C2CC(c3c(F)cccc3Cl)=NO2)CC1 (stereo not given) | - | - | - | - | - | -
COc1ccc(CN2CCN(c3ccccn3)CC2)c(OC)c1 | - | - | - | - | 11 | -
CCN(CC)C(=O)C1CCN(S(=O)(=O)c2ccc3oc4ccccc4c3c2)CC1 | - | - | 84 | - | - | -
CCOC(=O)c1ccc(NC(=O)C2CC2)cc1 | - | - | - | - | - | -
CCc1ccc(NC(=O)c2cc(-c3ccco3)on2)cc1 | - | - | 56 | - | - | -
COc1cccc(-c2nc(-c3ccc(NC(=O)c4cccnc4)cc3)no2)c1 | - | - | 60 | - | - | -
CSc1nc(N2CCOCC2)c2c3c(sc2n1)CCC3 | - | - | - | 29 | - | -
N=c1c(C(=O)NCc2ccc(F)cc2)cc2c(=O)n3ccccc3nc2n1CCCN1CCOCC1 | 31 | - | - | - | - | -
CCc1c(C)nc2ncnn2c1N1CCC(C(=O)Nc2cccc(C(C)=O)c2)CC1 | - | - | - | - | - | -
CCc1ccccc1N(CC(=O)N1CCN(c2ccccc2)CC1)S(C)(=O)=O | - | - | - | - | - | -
O=C(COc1cccc(-n2cnnn2)c1)N1CCOCC1 | - | - | - | - | - | -
COc1ccc(CC(=O)Nc2ccc(-c3noc(-c4cccc(OC)c4)n3)cc2)cc1 | - | - | - | - | - | -
N#CC1=C(N)N2C(=C(C#N)C13CCCCC3)SC1CCCCC12O (stereo not given) | - | - | - | - | - | -
Cc1cccc(-n2cnc3cc(C(=O)N4CCCCC4)ccc32)c1 | 45 | - | . | - | - | .
CC(=O)c1c(C)[nH]c(C(=O)OCCCCN2C(=O)c3ccccc3C2=O)c1C | - | - | 97 | - | - | -
ONC=Nc1cccc2nonc12 | - | - | - | - | - | -
O=S1(=O)C=C(Sc2nc3ccccc3s2)c2ccccc21 | - | 98.5 | 114.0 | 106.0 | - | -
CCCOC(=O)c1ccc(OCC(O)Cn2c(C)nc3ccccc32)cc1 (stereo not given) | - | - | 95 | - | - | -
Cc1ccc2c(c1)NC(=O)C(CC(=O)NCCCN1CCN(c3cc(C)ccc3C)CC1)O2 (stereo not given) | - | 47 | - | - | - | -
COc1ccccc1CNC(=O)c1nnc(Cc2ccc(Cl)cc2)o1 | 20 | - | - | - | - | -
Cc1c(CN2CCN(c3cccc(C(F)(F)F)c3)CC2)c(=O)n(-c2ccccc2)n1C | - | - | - | - | 60 | -
SMILES | HTR1A agonist | 5-HT1A blocker | S1P1 ag-PAM | 5HT1E antag | 5HT1E ag | S1P3 ag
Cc1nc2c(sc3nc4c(cc32)COC(C)(C)C4)c(=O)n1CC(=O)NCc1ccco1 | - | - | . | 31 | - | .
CN(C)c1oc(-c2ccc(OCc3ccccc3)cc2)nc1C#N | - | - | 72.1 | - | - | -
COc1ccc(OC)c(N2C(=O)CC(C(C)c3ccccc3)C2=O)c1 (stereo not given) | - | - | - | - | - | -
COc1cccc(C(=O)N2CCN(Cc3ccco3)CC2)c1OC | - | - | - | - | - | -
COc1ccc(-c2cc(C(F)(F)F)nc(NCc3ccco3)n2)cc1OC | - | - | . | - | - | .
O=C(Nc1sccc1C(=O)N1CCOCC1)c1cccnc1 | - | - | - | - | - | -
CSc1nc2[nH]c3c(c2c2nncn12)CC(C)(C)OC3 | - | . | - | - | - | -
Cc1nc(=O)c(-c2ccccc2)c(C)n1-c1cccc(C(=O)O)c1 | - | - | - | - | - | -
COc1ccccc1N1CCN(C(=O)CSc2nc(-c3ccccc3)cc(=O)[nH]2)CC1 | - | - | - | - | 15 | -
CC(Sc1nnc(N)s1)c1ccccc1Cl (stereo not given) | - | - | - | - | - | -
O=C(c1cnn(-c2nc3ccccc3s2)c1)c1ccccc1O | 21 | - | - | - | - | -
CCCc1ccc(Oc2c(-c3ccc(O)c(C)c3O)n[nH]c2C)cc1 | - | 56 | - | - | - | -
Cc1cc(C(=O)NCc2cccnc2)cs1 | 31 | - | - | - | - | -
COc1ccc(-c2cc(-c3cccs3)c(C#N)c(SCC(=O)NCc3ccco3)n2)cc1 | - | - | - | 31.6 | - | -
Cc1cnc(C(=O)OCC(=O)c2csc(N3CCCCC3)n2)cn1 | - | - | - | - | - | -
CCC(Oc1ccccc1)C(=O)N1CCN(c2ccccn2)CC1 (stereo not given) | - | - | . | - | - | -
Cc1nc(NC(C)c2ccccc2)c2oc3ccccc3c2n1 (stereo not given) | - | - | - | - | - | -
CCOC(=O)C1=C(N)OC2=C(C(=O)CCC2)C1c1ccccc1OCC (stereo not given) | - | - | - | - | - | 19.0
N#Cc1nc(-c2ccc(OCc3ccccc3)cc2)oc1NCc1cccnc1 | - | - | 59.8 | - | - | -
O=C(O)C1CCCN(S(=O)(=O)c2ccc(Cl)s2)C1 (stereo not given) | - | - | - | - | - | -
FC(F)(F)c1ccc(N2CCN(c3cc(-c4ccccc4)nc4ncnn34)CC2)nc1 | - | - | 108 | - | - | -
O=C(COC(=O)C1CCCCC1)Nc1ccc(N2CCCCC2)cc1 | - | - | . | - | - | .
Cc1ccc(NC(=O)CC2Nc3ccccc3NC2=O)cc1Cl (stereo not given) | 34 | - | - | - | 14 | 5.9
COc1ccc(-c2cc(N)n(S(=O)(=O)c3c(F)c(F)c(F)c(F)c3F)n2)cc1OC | - | 46 | - | 33 | - | -
COc1cccc(CNC(=O)c2nnn(CC(=O)Nc3ccc(C)c(C)c3)c2N)c1 | - | - | . | - | - | .
CS(=O)(=O)N(CC(=O)NCc1ccncc1)Cc1ccc(Cl)cc1 | - | - | . | - | - | -
COc1ccccc1/C=C/CN1CCOCC1 | - | - | . | - | - | -
